# Test results published in ChEMBL document CHEMBL4359855, “Targeting IRAK4 for Degradation with PROTACs” (ACS Med Chem Lett, 2019).
# pIC50: −log10 of the molar value. Calls of active or inactive are those of the source. No cut-off for these calls is given here.
# Assays:
# [1] = target: T1, von Hippel-Lindau disease tumor suppressor/Interleukin-1 receptor-associated kinase 4 (Homo sapiens, UniProt Q9NWZ3+P40337); experiment: Protac activity at VHL/IRAK4 in human PBMC assessed as induction of degradation of IRAK4 incubated for 24 hrs by Western blot analysis; type: protein assay
# Method in brief: (§1)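 PBMCs exposed to rising compound concentrations for 24 h. IRAK4 protein read by Western blot against DMSO-treated cells. Dmax is the maximum degradation observed.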
# Target sequence in this assay (P40337 whole entry, one chain of several): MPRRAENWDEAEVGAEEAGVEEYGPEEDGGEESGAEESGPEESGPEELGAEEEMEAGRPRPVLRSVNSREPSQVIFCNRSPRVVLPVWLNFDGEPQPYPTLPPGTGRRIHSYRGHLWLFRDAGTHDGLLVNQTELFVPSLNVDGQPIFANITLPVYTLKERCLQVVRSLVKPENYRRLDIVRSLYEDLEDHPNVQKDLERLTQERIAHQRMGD
# [2] = Solubility of compound; type: physicochemical
# [3] = Chromatographic hydrophobicity index, log D of compound at pH 7.4; type: physicochemical; conditions: buffer
# [4] = target: T1, von Hippel-Lindau disease tumor suppressor/Interleukin-1 receptor-associated kinase 4; experiment: Protac activity at VHL/IRAK4 in human dermal fibroblast assessed as induction of degradation of IRAK4 incubated for 24 hrs by Western blot analysis; type: protein assay
# Method in brief: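 Human dermal fibroblasts treated with compound for 24 h. IRAK4 protein measured by Western blot and DC50 derived.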
# Target sequence in this assay (P40337 whole entry, one chain of several): as above
# [5] = target: T1, von Hippel-Lindau disease tumor suppressor/Interleukin-1 receptor-associated kinase 4; experiment: Protac activity at VHL/IRAK4 in human epoxomicin pretreated PBMC assessed as induction of degradation of IRAK4 at 0.01 to 10 uM incubated for 22 hrs by Western blot analysis; type: protein assay
# Method in brief: (§2)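 PBMCs pretreated 2 h with 10 μM epoxomicin, then given compound for a further 22 h. IRAK4 and p21 (proteasome-inhibition marker) read by Western blot against DMSO-treated cells.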
# Target sequence in this assay (P40337 whole entry, looked up, one chain of several): as the sequence (P40337 whole entry, one chain of several) above
# [6] = target: T2, von Hippel-Lindau disease tumor suppressor/Interleukin-1 receptor-associated kinase 4 (Homo sapiens, UniProt P40337+Q9NWZ3); experiment: Protac activity at VHL/IRAK4 in human PBMC assessed as reduction in R848-stimulated IFNgamma preincubated for 18 hrs followed by R848 stimulation and measured after 8 hrs by MSD assay; type: protein assay
# Method in brief: (§3)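 PBMCs pretreated 18 h with compound, then stimulated 8 h with R848 (2.5 μg/mL). Secreted cytokines measured by MSD electrochemiluminescence.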
# [7] = target: T2, von Hippel-Lindau disease tumor suppressor/Interleukin-1 receptor-associated kinase 4; experiment: Protac activity at VHL/IRAK4 in human PBMC assessed as reduction in R848-stimulated IL-6 level preincubated for 18 hrs followed by R848 stimulation and measured after 8 hrs by MSD assay; type: protein assay; method in brief: as §3
# [8] = target: T2, von Hippel-Lindau disease tumor suppressor/Interleukin-1 receptor-associated kinase 4; experiment: Protac activity at VHL/IRAK4 in human PBMC assessed as reduction in R848-stimulated IL-1beta level preincubated for 18 hrs followed by R848-stimulation and measured after 8 hrs by MSD assay; type: protein assay; method in brief: as §3
# [9] = target: T1, von Hippel-Lindau disease tumor suppressor/Interleukin-1 receptor-associated kinase 4; experiment: Protac activity at VHL/IRAK4 in human dermal fibroblast assessed as reduction in IL-1beta stimulated IL-6 level at 300 nM incubated for 18 hrs followed by IL-1beta stimulation further incubated for 8 hrs by MSD assay; type: protein assay
# Method in brief: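 Human dermal fibroblasts pretreated 18 h with 300 nM compound, then stimulated 8 h with IL-1β (10 ng/mL). Secreted IL-6 measured. n = 4, mean ± SE.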
# Target sequence in this assay (P40337 whole entry, looked up, one chain of several): as the sequence (P40337 whole entry, one chain of several) above
# [10] = target: T1, von Hippel-Lindau disease tumor suppressor/Interleukin-1 receptor-associated kinase 4; experiment: Protac activity at VHL/IRAK4 in human epoxomicin PBMC assessed as increase in p21 accumulation at 0.01 to 10 uM incubated for 22 hrs by Western blot analysis; type: protein assay; method in brief: as §2
# Target sequence in this assay (P40337 whole entry, looked up, one chain of several): as the sequence (P40337 whole entry, one chain of several) above
# [11] = target: T2, von Hippel-Lindau disease tumor suppressor/Interleukin-1 receptor-associated kinase 4; experiment: Protac activity at VHL/IRAK4 in human PBMC assessed as reduction in R848-stimulated IL-8 level preincubated for 18 hrs followed by R848 stimulation and measured after 8 hrs by MSD assay; type: protein assay; method in brief: as §3
# [12] = target: T2, von Hippel-Lindau disease tumor suppressor/Interleukin-1 receptor-associated kinase 4; experiment: Protac activity at VHL/IRAK4 in human PBMC assessed as reduction in R848-stimulated TNFalpha level preincubated for 18 hrs followed by R848 stimulation and measured after 8 hrs by MSD assay; type: protein assay; method in brief: as §3
# [13] = target: T2, von Hippel-Lindau disease tumor suppressor/Interleukin-1 receptor-associated kinase 4; experiment: Protac activity at VHL/IRAK4 in human PBMC assessed as reduction in R848-stimulated IL-10 level preincubated for 18 hrs followed by R848 stimulation and measured after 8 hrs by MSD assay; type: protein assay; method in brief: as §3
# [14] = target: T3, Interleukin-1 receptor-associated kinase 4 (Homo sapiens, UniProt Q9NWZ3); experiment: Binding affinity to human IRK4 using myelin basic protein as substrate by [gamma-33P]-ATP assay
# T3 sequence (Q9NWZ3 whole entry): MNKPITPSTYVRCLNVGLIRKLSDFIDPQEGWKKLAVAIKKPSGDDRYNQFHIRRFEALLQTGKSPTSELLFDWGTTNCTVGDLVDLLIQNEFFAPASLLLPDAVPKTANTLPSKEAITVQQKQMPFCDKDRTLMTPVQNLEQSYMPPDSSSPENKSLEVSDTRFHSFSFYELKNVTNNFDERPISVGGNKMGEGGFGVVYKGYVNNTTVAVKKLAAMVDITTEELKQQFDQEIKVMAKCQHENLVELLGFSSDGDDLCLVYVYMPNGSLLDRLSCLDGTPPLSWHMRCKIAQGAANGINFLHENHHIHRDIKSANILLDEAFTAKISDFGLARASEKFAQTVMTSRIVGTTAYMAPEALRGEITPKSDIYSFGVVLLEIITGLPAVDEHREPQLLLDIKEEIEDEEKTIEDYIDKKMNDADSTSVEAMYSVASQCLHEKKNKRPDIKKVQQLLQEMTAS
# [15] = target: T1, von Hippel-Lindau disease tumor suppressor/Interleukin-1 receptor-associated kinase 4; experiment: Protac activity at VHL/IRAK4 in human PBMCs assessed as induction of degradation of IRAK4 at 0.1 to 10 uM incubated for 24 hrs by Western blot analysis
# Target sequence in this assay (P40337 whole entry, looked up, one chain of several): as the sequence (P40337 whole entry, one chain of several) above
# [16] = target: Interleukin-1 receptor-associated kinase 1 (Homo sapiens, UniProt P51617); experiment: Binding affinity to human IRK1 using myelin basic protein as substrate by [gamma-33P]-ATP assay
# [17] = target: E3 ubiquitin-protein ligase XIAP/Interleukin-1 receptor-associated kinase 4 (Homo sapiens) (UniProt Q9NWZ3+P98170); experiment: Protac activity at IAP/IRAK4 in human PBMC assessed as induction of degradation of IRAK4 incubated for 24 hrs by Western blot analysis relative to control; type: protein assay; method in brief: as §1
# [18] = target: Protein cereblon/Interleukin-1 receptor-associated kinase 4 (Homo sapiens) (UniProt Q9NWZ3+Q96SW2); experiment: Protac activity at CRBN/IRAK4 in human PBMC assessed as induction of degradation of IRAK4 incubated for 24 hrs by Western blot analysis relative to control; type: protein assay; method in brief: as §1
# [19] = target: T1, von Hippel-Lindau disease tumor suppressor/Interleukin-1 receptor-associated kinase 4; experiment: Protac activity at VHL/IRAK4 in human PBMC assessed as induction of degradation of IRAK4 at 3 uM incubated for 24 hrs by Western blot analysis relative to control; type: protein assay; method in brief: as §1
# Target sequence in this assay (P40337 whole entry, looked up, one chain of several): as the sequence (P40337 whole entry, one chain of several) above
# [20] = target: T1, von Hippel-Lindau disease tumor suppressor/Interleukin-1 receptor-associated kinase 4; experiment: Protac activity at VHL/IRAK4 in human PBMC assessed as remaining IRAK4 level at 100 nM incubated for 24 hrs by Western blot analysis relative to control; type: protein assay; method in brief: as §1
# Target sequence in this assay (P40337 whole entry, looked up, one chain of several): as the sequence (P40337 whole entry, one chain of several) above
# [21] = target: T1, von Hippel-Lindau disease tumor suppressor/Interleukin-1 receptor-associated kinase 4; experiment: Protac activity at VHL/IRAK4 in human PBMC assessed as remaining IRAK4 level at 1 uM incubated for 24 hrs by Western blot analysis relative to control; type: protein assay; method in brief: as §1
# [22] = target: T1, von Hippel-Lindau disease tumor suppressor/Interleukin-1 receptor-associated kinase 4; experiment: Protac activity at VHL/IRAK4 in human PBMC assessed as remaining IRAK4 level at 300 nM incubated for 24 hrs by Western blot analysis relative to control; type: protein assay; method in brief: as §1
# [23] = target: T1, von Hippel-Lindau disease tumor suppressor/Interleukin-1 receptor-associated kinase 4; experiment: Protac activity at VHL/IRAK4 in human PBMC assessed as remaining IRAK4 level at 10 uM incubated for 24 hrs by Western blot analysis relative to control; type: protein assay; method in brief: as §1
# [24] = target: T1, von Hippel-Lindau disease tumor suppressor/Interleukin-1 receptor-associated kinase 4; experiment: Protac activity at VHL/IRAK4 in human PBMC assessed as induction of degradation of IRAK4 incubated for 24 hrs by Western blot analysis relative to control; type: protein assay; method in brief: as §1
# Chain of Interleukin-1 receptor-associated kinase 1 (P51617 whole entry): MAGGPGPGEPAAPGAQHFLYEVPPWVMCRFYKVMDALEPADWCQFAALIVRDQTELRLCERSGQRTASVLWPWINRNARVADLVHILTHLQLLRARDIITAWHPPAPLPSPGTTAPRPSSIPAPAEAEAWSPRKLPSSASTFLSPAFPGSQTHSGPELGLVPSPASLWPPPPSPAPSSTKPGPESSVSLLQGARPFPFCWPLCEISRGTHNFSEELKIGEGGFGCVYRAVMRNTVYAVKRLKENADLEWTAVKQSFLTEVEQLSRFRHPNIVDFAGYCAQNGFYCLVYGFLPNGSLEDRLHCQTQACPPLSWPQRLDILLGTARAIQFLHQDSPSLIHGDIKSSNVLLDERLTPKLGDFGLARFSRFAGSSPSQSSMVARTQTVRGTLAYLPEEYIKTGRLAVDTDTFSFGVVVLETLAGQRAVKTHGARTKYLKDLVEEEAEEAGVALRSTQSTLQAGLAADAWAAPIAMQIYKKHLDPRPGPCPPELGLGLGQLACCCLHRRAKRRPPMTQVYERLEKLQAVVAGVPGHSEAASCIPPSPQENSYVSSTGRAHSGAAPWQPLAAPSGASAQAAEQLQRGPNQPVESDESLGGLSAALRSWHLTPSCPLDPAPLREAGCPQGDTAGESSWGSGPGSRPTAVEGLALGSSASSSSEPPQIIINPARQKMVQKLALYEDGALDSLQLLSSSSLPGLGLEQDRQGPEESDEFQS
# T2 sequence (P40337 whole entry, one chain of several): as the sequence (P40337 whole entry, one chain of several) above
# Chain of E3 ubiquitin-protein ligase XIAP/Interleukin-1 receptor-associated kinase 4 (Homo sapiens) (P98170 whole entry, looked up, one chain of several): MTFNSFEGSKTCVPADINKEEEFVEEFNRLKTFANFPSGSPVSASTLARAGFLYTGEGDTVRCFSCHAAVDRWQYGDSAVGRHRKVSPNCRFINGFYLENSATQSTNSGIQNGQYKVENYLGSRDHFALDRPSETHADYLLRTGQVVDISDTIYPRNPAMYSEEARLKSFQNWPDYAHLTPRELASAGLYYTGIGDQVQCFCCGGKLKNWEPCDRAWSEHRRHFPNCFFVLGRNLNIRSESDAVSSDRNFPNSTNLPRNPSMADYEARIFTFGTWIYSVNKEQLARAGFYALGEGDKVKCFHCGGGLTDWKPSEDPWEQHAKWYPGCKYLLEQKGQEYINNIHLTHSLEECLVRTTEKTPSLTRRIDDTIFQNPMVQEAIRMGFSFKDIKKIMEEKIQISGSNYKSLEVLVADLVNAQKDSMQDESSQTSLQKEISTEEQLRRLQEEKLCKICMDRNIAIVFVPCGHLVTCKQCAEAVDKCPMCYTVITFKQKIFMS
# Chain of Protein cereblon/Interleukin-1 receptor-associated kinase 4 (Homo sapiens) (Q96SW2 whole entry, looked up, one chain of several): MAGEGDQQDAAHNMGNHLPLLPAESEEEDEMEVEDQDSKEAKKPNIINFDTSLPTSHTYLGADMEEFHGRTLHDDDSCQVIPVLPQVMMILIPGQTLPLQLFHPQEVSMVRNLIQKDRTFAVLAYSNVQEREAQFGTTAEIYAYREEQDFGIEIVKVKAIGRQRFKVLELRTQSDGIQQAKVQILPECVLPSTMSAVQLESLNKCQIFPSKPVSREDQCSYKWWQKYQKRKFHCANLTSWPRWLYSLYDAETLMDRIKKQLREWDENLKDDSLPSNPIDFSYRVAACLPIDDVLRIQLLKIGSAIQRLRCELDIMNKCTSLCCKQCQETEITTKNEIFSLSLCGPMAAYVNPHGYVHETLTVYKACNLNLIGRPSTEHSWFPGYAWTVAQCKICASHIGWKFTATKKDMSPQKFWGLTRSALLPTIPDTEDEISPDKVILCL
Chromatographic log D at pH 7.4 (ChromLogD) [3],pIC50 [14],Activity [15],pIC50 [16],SMILES,also measured
6.44,,,,"CC[C@@H]1[C@H](F)C(=O)N[C@@H]1COc1ncc(C#CCCCCCCCCCCC(=O)N[C@H](C(=O)N2CC(O)CC2C(=O)NCc2ccc(-c3scnc3C)cc2)C(C)(C)C)c2cc(C(N)=O)c(OC)cc12 (single isomer, unassigned)",DC50 [1]: 259 nM; solubility [2]: < 1 µM
4.97,,,,CC[C@@H]1[C@H](F)C(=O)N[C@@H]1COc1ncc(C#CCN2CCC3(CC2)CCN(c2ncc(C(=O)N[C@H](C(=O)N4C[C@H](O)C[C@H]4C(=O)NCc4ccc(-c5scnc5C)cc4)C(C)(C)C)cn2)CC3)c2cc(C(N)=O)c(OC)cc12,DC50 [4]: 36 nM; Activity [5]: inactive; pIC50 [6]: 7.50; DC50 [1]: 151 nM; solubility [2]: 5 µM; pIC50 [7]: 7.20; pIC50 [8]: 7.40; Activity [9]: inactive; Activity [10]: Active; pIC50 [11]: 7.10; pIC50 [12]: 7.30; pIC50 [13]: 6.50
3.79,10.66,inactive,< 5.00,CN[C@@H](C)C(=O)N[C@H](C(=O)N1C[C@@H](NC(=O)CCOCCOCCOCC#Cc2cnc(OC[C@@H]3CCC(=O)N3)c3cc(OC)c(C(N)=O)cc23)C[C@H]1C(=O)N[C@@H]1CCCc2ccccc21)C1CCCCC1,Emax [17]: 0%
,,inactive,,COc1cc2c(OC[C@@H]3CCC(=O)N3)ncc(C#CCOCCOCCOCCOc3cccc4c3C(=O)N(C3CCC(=O)NC3=O)C4=O)c2cc1C(N)=O (some centres not stated),Emax [18]: 0%
,,inactive,,COc1cc2c(OC[C@@H]3CCC(=O)N3)ncc(C#CCCCC(=O)N[C@H](C(=O)N3C[C@H](O)C[C@H]3C(=O)NCc3ccc(-c4scnc4C)cc3)C(C)(C)C)c2cc1C(N)=O,
,,inactive,,COc1cc2c(OC[C@@H]3CCC(=O)N3)ncc(C#CCCC(=O)N[C@H](C(=O)N3C[C@H](O)C[C@H]3C(=O)NCc3ccc(-c4scnc4C)cc3)C(C)(C)C)c2cc1C(N)=O,
,,,,CC[C@@H]1[C@H](F)C(=O)N[C@@H]1COc1nccc2cc(C(N)=O)c(OC)cc12,Activity [9]: inactive
5.82,10.00,,< 5.00,COc1cc2c(OC[C@@H]3CCC(=O)N3)ncc(C#CCCCCCCCCCCC(=O)N[C@H](C(=O)N3C[C@H](O)C[C@H]3C(=O)NCc3ccc(-c4scnc4C)cc3)C(C)(C)C)c2cc1C(N)=O,Emax [19]: 50%; Activity [20]: 101%; Activity [21]: 81%; Activity [22]: 80%; Activity [23]: 65%
6.01,8.60,inactive,< 5.00,COc1cc2c(OC[C@@H]3CCC(=O)N3)ncc(C#CCCCCCCCCCCOc3cccc4c3C(=O)N(C3CCC(=O)NC3=O)C4=O)c2cc1C(N)=O (some centres not stated),Emax [18]: 0%
6.56,7.68,inactive,5.16,CN[C@@H](C)C(=O)N[C@H](C(=O)N1C[C@@H](NC(=O)CCCCCCCCCCC#Cc2cnc(OC[C@@H]3CCC(=O)N3)c3cc(OC)c(C(N)=O)cc23)C[C@H]1C(=O)N[C@@H]1CCCc2ccccc21)C1CCCCC1,Emax [17]: 0%
3.18,9.54,inactive,< 5.00,COc1cc2c(OC[C@@H]3CCC(=O)N3)ncc(C#CCOCCOCCOCCC(=O)N[C@H](C(=O)N3C[C@H](O)C[C@H]3C(=O)NCc3ccc(-c4scnc4C)cc3)C(C)(C)C)c2cc1C(N)=O,Emax [24]: 0%
2.1,8.68,,< 5.00,COc1cc2c(OC[C@@H]3CCC(=O)N3)ncc(Br)c2cc1C(N)=O,
